H9c2 TAG inh – inhibitors of triacylglycerol accumulation; H9c2 cells, Nile Red lipid (TAG) fluorescence; cells loaded with 200 µM oleic acid; inhibition, % at 12.5 µM; hit rate 0.66% among 230,000;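 active = pattern-corrected inhibition of lipid staining of at least 50% with the nuclear-stain viability signal not falling by more than 50%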;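 also: 0% = DMSO wells and 100% = triacsin C control wells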
GalR3 antagonist – blocks the human galanin receptor 3 | O60755 | HEK293 GalR3-CNG cAMP membrane potential fluorescence; galR3 body fused to GalR1 C-terminus | inhibition, % at 3 µM | hit rate 0.44% among 360,000;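 active = inhibition above the screen-wide average plus 3 SD, cut at about 13% in these data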;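 also: forskolin and galanin both at EC90 stimulate the cells; cAMP rise reported by CNG channel membrane potential dye signal; 0% = forskolin plus galanin with DMSO and 100% = forskolin alone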
Target sequence (O60755 1-299 limits assumed): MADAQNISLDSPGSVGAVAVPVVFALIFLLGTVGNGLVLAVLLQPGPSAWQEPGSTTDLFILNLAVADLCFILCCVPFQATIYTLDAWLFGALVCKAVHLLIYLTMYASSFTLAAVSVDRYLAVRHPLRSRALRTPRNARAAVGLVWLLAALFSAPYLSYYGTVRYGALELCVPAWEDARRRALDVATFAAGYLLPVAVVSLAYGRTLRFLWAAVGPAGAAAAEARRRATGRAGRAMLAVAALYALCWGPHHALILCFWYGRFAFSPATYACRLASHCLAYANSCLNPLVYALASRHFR
MC4R antag cAMP – human MC4R antagonism in cAMP assay | P32245 | MC4R-expressing cells, MTII-stimulated cAMP, LANCE TR-FRET | inhibition, % at 6.5 µM | hit rate 0.48% among 360,000;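 active = inhibition above its plate's cutoff, the mean of tested wells on that plate plus 3 SD, cut at about 29% in these data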;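 also: 0% = Melanotan II alone and 100% = Melanotan II plus saturating MCL0020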
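material = U2OS cells stably expressing human melanocortin 4 receptor (MC4R) | also added = Melanotan II challenge | dosing = single nominal compound dose of 6.5 µM | detection = TR-FRET with Eu-cAMP and labeled anti-cAMP, 671 nm | replication = singlicate | timing = compound 30 min, challenge 1 h, detection 1 h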
MC4R ag barr – agonists of human melanocortin 4 receptor (MC4R) beta-arrestin. P32245. U2OS MC4R beta-arrestin complementation, luminescence; percent of melanotan II response, DMSO zero. activation, % at 8.9 µM. hit rate 0.98% among 360,000;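 active = activation above a per-plate cutoff, the mean activation of sample wells on that plate plus 3 SD, cut at about 8% in these data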
Calb FLC – affects C. albicans growth with fluconazole; C. albicans CaCi-2 + fluconazole, Alamar Blue growth, 48 h; growth inhibition, % (concentration not given with the values); hit rate 0.57% among 300,000;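 active = growth inhibition above about 58% in most replicates, limit read from the data, passing the limit was not always enough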;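 also: all wells also contain fluconazole at 8 µg/ml as a sub-toxic cotreatment; 0% = median of DMSO wells and 100% = median of geldanamycin control wells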
Efflux pump mplx – antifungal efflux pump inhibition, Nile Red retention. S. cerevisiae Candida pump triplex. inhibition, % at 10 µM. hit rate 0.44% among 330,000;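 active = plate passing quality check with inhibition over a set limit, or well fluorescence over plate mean plus 4 SD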;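 also: Nile Red retained in pooled yeast measured as flow cytometry median fluorescence; 0% = buffer negative control and 100% = Enniatin B positive control; higher means more Nile Red kept so more efflux inhibition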
Cmpd fluor yeast – counter-screen for efflux pump inhibitors: compound fluorescence; fluorescence ratio to DMSO, % at 10 µM; AID 588517; S. cerevisiae AD/pABC3, flow cytometry; hit rate 4% among 1,700; shares compounds with Efflux pump mplx;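 active = fluorescence ratio to DMSO above its plate's cutoff, the plate mean ratio plus 5 SD, cut at about 210% in these data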;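 also: unstained yeast with no Nile Red so the signal is compound autofluorescence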
Mdr1 pump inh – inhibitors of Candida albicans Mdr1 efflux pump | shares compounds with Efflux pump mplx | S. cerevisiae AD/CaMDR1, Nile Red efflux, flow cytometry | inhibition, % at 10 µM | hit rate 1% among 1,700 | AID 588518; in the data active = inhibition above about 26%;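 also: 0% = DMSO vehicle and 100% = reference inhibitor; higher means more Nile Red retained so more efflux inhibition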
Cdr2 pump inh – Candida Cdr2 efflux pump inhibition; shares compounds with Efflux pump mplx; S. cerevisiae AD/CaCDR2, Nile Red retention, flow cytometry; Nile Red retention ratio vs DMSO, % at 10 µM; hit rate 4% among 1,700; AID 588520; in the data active = Nile Red retention ratio vs DMSO above about 190%;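 also: higher ratio means more blocking of Cdr2 efflux of the dye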
Cdr1 pump inh – blocks the Candida albicans Cdr1 efflux pump in yeast; shares compounds with Efflux pump mplx; S. cerevisiae AD/CaCDR1, Nile Red efflux, flow cytometry; inhibition, % at 10 µM; hit rate 1% among 1,700; AID 588522;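 active = inhibition above the screen-wide mean plus twice its standard deviation, cut at about 32% in these data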
* hit, by the source's call. Hits are enriched below; roughly 2.9% of the tested compounds scored in any of these assays.

For C/C(=N/Nc1ccccc1[N+](=O)[O-])c1ccc([N+](=O)[O-])cc1 the results were GalR3 antagonist 0, MC4R antag cAMP -3, MC4R ag barr -1, Calb FLC 3 and Efflux pump mplx 0.
Cc1ccc(S(=O)(=O)n2cnc3cc([N+](=O)[O-])ccc32)cc1C was read as GalR3 antagonist -1, MC4R antag cAMP 4, MC4R ag barr -2, Calb FLC -7 and Efflux pump mplx 0.
`COc1ccc2nc(C)cc(Sc3nc4ccccc4s3)c2c1` gave GalR3 antagonist -13, MC4R antag cAMP -5, MC4R ag barr -2, Calb FLC 4, Efflux pump mplx 1.0*, Cmpd fluor yeast 89, Mdr1 pump inh 0, Cdr2 pump inh 98 and Cdr1 pump inh 0.
Screening Cc1cccc(NS(=O)(=O)c2ccc(C3CCCCC3)cc2)n1 returned GalR3 antagonist -8, MC4R antag cAMP 5, MC4R ag barr -2, Calb FLC 10, Efflux pump mplx 8.2*, Cmpd fluor yeast 99, Mdr1 pump inh 0, Cdr2 pump inh 103 and Cdr1 pump inh 0.
Screening O=C(c1ccco1)N1CC2(CC(c3ccc(Cl)cc3)=NO2)CN1Cc1ccc(Br)cc1 (configuration not stated) returned H9c2 TAG inh 10, GalR3 antagonist 2, MC4R antag cAMP 4 and MC4R ag barr 1.
Cc1ccc(S(=O)(=O)N2C[C@@H](C)[C@]3(C2)[C@H](O)[C@H](OC(=O)Nc2c(C)noc2C)C[C@H]2C(=O)N(c4ccccc4)C(=O)[C@H]23)cc1 was read as H9c2 TAG inh 7, GalR3 antagonist -3, MC4R antag cAMP 9 and MC4R ag barr 0.
For COc1ccc(-n2c(N)c(C(=O)Nc3c(C)n(C)n(-c4ccccc4)c3=O)c3nc4ccccc4nc32)cc1 the results were H9c2 TAG inh 10, GalR3 antagonist 2, MC4R antag cAMP 8, MC4R ag barr 2, Calb FLC -2, Efflux pump mplx 0.8*, Cmpd fluor yeast 110, Mdr1 pump inh 0, Cdr2 pump inh 108 and Cdr1 pump inh 0.
For CC(=O)NC(c1cc(Cl)c2ccccc2c1O)C(C)C (configuration not stated) the results were H9c2 TAG inh -4, GalR3 antagonist -4, MC4R antag cAMP 5, MC4R ag barr 0 and Efflux pump mplx 0.
`CCn1c(SCC(=O)N(C)c2c(N)n(Cc3ccccc3)c(=O)[nH]c2=O)nnc1-c1cccs1` gave H9c2 TAG inh 0, GalR3 antagonist -6, MC4R antag cAMP 3 and MC4R ag barr -2.
Screening COCc1[nH]nc2c1C(c1ccc(OC)c(OC)c1)C(C#N)=C(N)O2 (configuration not stated) returned H9c2 TAG inh -18, GalR3 antagonist -5, MC4R antag cAMP -4, MC4R ag barr -1, Calb FLC -3 and Efflux pump mplx 0.
Cc1ccc(C)c(CC(=O)N2CCCCC2c2cc(C(=O)Nc3ccc(F)c(Cl)c3)no2)c1 (configuration not stated) was read as H9c2 TAG inh 12, GalR3 antagonist -4, MC4R antag cAMP -7 and MC4R ag barr -1.
For CC(CNC(=O)c1ccc(C(C)(C)C)cc1)CN(C)C (configuration not stated) the results were GalR3 antagonist -4, MC4R antag cAMP 7, MC4R ag barr -1, Calb FLC 12, Efflux pump mplx 2.0*, Cmpd fluor yeast 100, Mdr1 pump inh 0, Cdr2 pump inh 96 and Cdr1 pump inh 0.

Assay outcomes: PubChem BioAssay, several laboratories
